Compound activity: PubChem, several laboratories
TPT1 inhibitor: Candida albicans TPT1 enzyme inhibitors, primary screen, biochemical, fluorescence polarization | tRNA 2'-phosphotransferase TPT1 (Candida albicans SC5314) | recombinant caTPT1, FP RNA substrate dephosphorylation | inhibition, % at 5 µM | 300,000 compounds, 0.81% hits | AID 1962, 2009;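 active = inhibition above the mean of all tested compounds plus 3 SD, set per screening campaign, cut at about 24% in these data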;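 note: plate controls were DMSO alone for no effect and ferristatin control at 100 nM for full effect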
HNF4A DNA FP: change in binding of human HNF4A to DNA, primary screen, biochemical, fluorescence polarization, FITC-DNA. Hepatocyte nuclear factor 4-alpha (Homo sapiens), P41235. 360,000 compounds, 0.3% hits. 1 h. activity change, % at 10 µM; in the data active = activity change above about 30%, passing the limit was not always enough
Rtt109 HAT inh: inhibitors of C. albicans Rtt109/Vps75 HAT, primary screen, biochemical, ThioGlo CoA-SH fluorescence, plate reader; AID 540336, 2011; 330,000 compounds, 0.16% hits; Histone acetyltransferase RTT109 (Candida albicans (strain SC5314 / ATCC MYA-2876)), …; inhibition, % at 34.9 µM; purified Rtt109/Vps75, 4 h;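 active = inhibition of at least 50% in every replicate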
CSN inh: inhibitors of CSN-mediated cullin deneddylation, primary screen, biochemical, fluorescence polarization, uHTS; Purified CSN, SCF-Nedd8-OG deneddylation; inhibition, % at 12.5 µM; COP9 signalosome complex subunit 5 (Homo sapiens), Q92905; 360,000 compounds, 0.38% hits;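 active = pattern-corrected inhibition above about 35%, with an unprinted fluorescence ratio check between 0.5 and 1.5, limit read from the data, passing the limit was not always enough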;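 note: 0% = enzyme with substrate and 100% = substrate without enzyme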
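Assay system: Purified human Csn5 enzyme expressed in HEK293T cells | Amount: Enzyme 0.24 nM | Measured by: Fluorescence polarization readout | Medium: Tris/NaCl/DTT buffer, pH 7.5 | Compound dosing: One concentration, 12.5 µM, 0.25% DMSO | Times: 90 min incubation of compound, enzyme and substrate at room temperature | Control set: no-enzyme wells high, enzyme-with-substrate wells low | Read-out: % inhibition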
CSN5 deneddyl: Csn5 deneddylation inhibitors, confirmation, biochemical, fluorescence polarization, single concentration, SCF-Nedd8OG substrate. shares compounds with CSN inh. Csn5 deneddylation of SCF-Nedd8OG, 90 min. inhibition, % at 16.6 µM. 540 compounds, 62% hits; in the data active = inhibition above about 50%;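 note: 0% = DMSO with enzyme and 100% = no enzyme wells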
MMP-2 counter: MMP-2 protease inhibition counter-screen, confirmation, counter-screen for CSN deneddylation inhibitor project, biochemical, fluorescence, single concentration | shares compounds with CSN inh | recombinant MMP-2, FRET substrate fluorescence, 60 min | inhibition, % at 16.6 µM | 540 compounds, 33% hits;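 active = corrected plate-normalized z-score of 5 or more, or -5 or less, or inhibition of 15% or more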;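 note: plate controls were DMSO wells with enzyme for no effect and buffer wells lacking MMP-2 for full effect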
Target sequence (P08253 whole entry, looked up): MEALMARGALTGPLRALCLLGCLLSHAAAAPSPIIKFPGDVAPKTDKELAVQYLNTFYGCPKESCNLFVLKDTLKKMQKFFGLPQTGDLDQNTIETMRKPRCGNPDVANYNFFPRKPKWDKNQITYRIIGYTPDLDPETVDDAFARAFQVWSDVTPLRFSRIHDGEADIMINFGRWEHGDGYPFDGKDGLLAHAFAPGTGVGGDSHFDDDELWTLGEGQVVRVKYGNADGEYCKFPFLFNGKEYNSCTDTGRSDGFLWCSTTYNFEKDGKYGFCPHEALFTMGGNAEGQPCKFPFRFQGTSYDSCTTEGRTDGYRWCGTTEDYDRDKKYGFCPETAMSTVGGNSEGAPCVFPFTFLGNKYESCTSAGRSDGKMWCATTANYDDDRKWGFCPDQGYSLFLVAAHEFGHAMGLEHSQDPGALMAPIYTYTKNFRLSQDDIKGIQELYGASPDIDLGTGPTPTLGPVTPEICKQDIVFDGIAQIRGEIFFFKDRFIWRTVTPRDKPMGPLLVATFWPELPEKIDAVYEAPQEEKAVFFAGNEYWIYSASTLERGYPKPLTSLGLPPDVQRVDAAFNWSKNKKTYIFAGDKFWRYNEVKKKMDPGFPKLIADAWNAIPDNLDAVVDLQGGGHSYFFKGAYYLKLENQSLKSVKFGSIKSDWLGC
Thrombin cntr: counter-screen for CSN deneddylation inhibitors: bovine thrombin inhibition; shares compounds with CSN inh; bovine thrombin cleavage of Ub4-pepOG, fluorescence polarization; inhibition, % at 16.6 µM; 540 compounds, 49% hits;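 active = inhibition at or above a set limit, with a fluorescence interference ratio between 0.5 and a set maximum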
* hit, by the source's call; x = not tested or not shown; + = active, no number; ! = not active in a repeat. In the library only some 1.2% were active in any assay of this set; here they are far more common.

SMILES	TPT1 inhibitor	HNF4A DNA FP	Rtt109 HAT inh	CSN inh	CSN5 deneddyl	MMP-2 counter	Thrombin cntr
Cc1cc(C(=O)O)ccc1-c1ccc(/C=C2\NC(=O)N(Cc3ccc(F)cc3)C2=O)o1	1	-17	-1	36*	x	17*	16*
O=C1C2C(C(=O)N1/N=C/c1cc([N+](=O)[O-])c(O)cc1O)C1C=CC2C12CC2 (centres undefined)	-3	-18	2	36*	71	17*	10
O=C(COc1ccc2ccccc2c1)N[C@@H](C(=O)O)c1ccc(O)cc1	-3	4	-1	1	x	x	x
COC(=O)c1cc2c(=O)c3ccccc3oc2nc1/C=C/N(C)C	x	110	-4	77*	95*	-2	28*
O=C(N/N=C\C=C\c1ccco1)c1cc(-c2ccc3ccccc3c2)n[nH]1	5	-8	-4	43*	96*	11	-9
CN1/C(=C/C=C(C#N)C#N)C=Cc2ccccc21	6	138	-3	72	x	x	x
CC1=C(C(=O)OC(C)C)C(c2ccc(Cl)cc2)n2c(s/c(=C\c3ccc(OCC(=O)O)cc3)c2=O)=N1 (centres undefined)	x	-18	15	84*	-2	-1	12
COc1cc(/C=C2\SC(=S)N(Nc3ccccc3)C2=O)ccc1O	24	37*	9	46*	85*	-1	56*
Cc1cc(N2CCN(C)CC2)ccc1NC(=O)c1cccc(S(=O)(=O)N2CCc3ccccc3C2)c1	1	6	14	108*	53*	8	-10
C#CCN(C[C@H]1[C@H](OC(=O)NCc2ccccc2F)[C@H](OC(=O)NCc2ccccc2F)C[C@@H](C(=O)OC)[C@H]1C(=O)OC)S(=O)(=O)c1ccc(C)cc1	x	-2	x	0	x	x	x
CCc1ccc(C2CC3C(CN2S(=O)(=O)c2ccc(C)cc2)C(=O)CC(c2ccc(CC)cc2)N3S(=O)(=O)c2ccc(C)cc2)cc1 (centres undefined)	x	5	x	-1	x	x	x
CN(C)C=NC(=O)c1ccc(N2CCN(c3ncc(C(F)(F)F)cc3Cl)CC2)cc1	-3	-1	2	5	x	x	x
Nc1ccc(Cn2ccc3c4c(N)nc(N)nc4ccc32)cc1	x	-5	-2	39*	93*	0	11
CCN1CCN(Cc2ccc(NC(=O)c3ccc(C)c(NC(=O)c4c[nH]c5cc(C(F)(F)F)ccc5c4=O)c3)cc2C(F)(F)F)CC1	-3	55*	-6	78*!	90*	9	4
Cc1cc2c(SCC(=O)Nc3cccc(O)c3)ncnc2s1	x	-20	7	36*	85*	13	1
CCCCn1c(NC(=O)c2ccccc2Cl)c(C#N)c2nc3ccccc3nc21	16	64*	6	59*	98*	2	-36
CN(C)c1ccc(/C=C/c2cc[n+](C)cc2)cc1	11	68*	4	51*	55*	-34*	58*
COc1ccc(Cn2c(-c3ccc(OC)cc3)nc3c(c(=O)c4ccccc4n3C)c2=O)cc1	-2	x	x	x	x	x	x
COc1cc(NS(=O)(=O)c2ccc(NC(=S)NC(=O)/C=C/c3ccco3)cc2)ncn1	x	-42	0	49*	61*	23*	22*
Cc1nc2ccc(N)cc2c(=O)n1Cc1ccc(Cl)cc1	-1	2	22	-3	x	x	x
COc1cccc(NC(=O)CN(C)C(=O)c2cc(-c3ccco3)nc3ccccc23)c1	0	-3	1	11	x	x	x
N=C1/C(=C\c2ccc(SCc3ccco3)o2)C(=O)N=C2SC=NN12	10	17	-11	105*	60*	3	26*
O=C(Nc1ccc(C2=NCCN2)cc1)c1ccc(C(=O)Nc2ccc(C3=NCCN3)cc2)c(Cl)c1	2	61	0	114*	-48	72*	-4
Cc1ccc(S(=O)(=O)NN=C2C(=O)C3CCC2C3Cl)cc1 (centres undefined)	x	-1	3	-6	x	x	x
O=Cc1cn(CC(O)CN2CCCCC2)c2ccccc12 (centres undefined)	-1	3	-7	3	x	x	x
SMILES	TPT1 inhibitor	HNF4A DNA FP	Rtt109 HAT inh	CSN inh	CSN5 deneddyl	MMP-2 counter	Thrombin cntr
O=C(NCc1cc(Cl)cc(Cl)c1)c1csc([C@@H]2O[C@H](CO)[C@H](O)[C@H](O)[C@H]2O)n1	x	-5	x	2	x	x	x
CCn1cc(/C=C(\NC(=O)c2ccccc2)C(=O)NCCCN2CCOCC2)c2ccccc21	0	3	2	2	x	x	x
Cc1ccc(/C=C2\SC(=S)N(CC3CCCO3)C2=O)o1 (centres undefined)	24	16	5	74*	103*	33*	34*
O=C(Nc1cccc(-c2cnc3ccccc3n2)c1)c1cccc(NC(=O)c2ccco2)c1	2	6	-7	41*	x	1	17*
Nc1ncnc2c1ncn2[C@@H]1O[C@H](C(=O)N2CCN(Cc3ccccn3)CC2)[C@@H](O)[C@H]1O	x	0	x	-1	x	x	x
CC(C)(C)[C@H](N)C(=O)N[C@H]1CCC2C3CC=C4C[C@@H](O)CC[C@]4(C)C3CC[C@@]21C (some centres undefined)	x	5	2	49*	-23	3	16*
CCOc1ccc(S(=O)(=O)N2CCCCC2)cc1NC(=O)CN1C(=O)NC(C)(C2CC2)C1=O (centres undefined)	x	-2	2	-4	x	x	x
CC1(C)CC[C@]2(C(=O)n3ccnc3)CC[C@]3(C)[C@H](C(=O)C=C4[C@@]5(C)C=C(C#N)C(=O)C(C)(C)[C@@H]5CC[C@]43C)[C@@H]2C1	x	-19	-6	39*	56*	0	8
O=C(CNCc1cccs1)Nc1ccc(OC(F)(F)F)cc1	12	0	-2	1	x	x	x
O=C(O)c1cc(-c2ccc(/C=C3\NC(=O)N(c4ccc(Cl)cc4)C3=O)o2)ccc1Cl	3	-35	7	40*	26	18*	10
O=C(CCOc1ccccc1)Nc1ccccc1F	-3	-5	1	-5	x	x	x
COc1ccc(Br)cc1/C=c1\sc2nc(-c3ccco3)nn2c1=O	23	-28	0	41*	70*	5	4
N#C/C(=C/c1ccc(O)c(O)c1)c1nc2ccccc2[nH]1	21	10	16	124*	+	-1	55*
O=C1c2cccc(NCCCNCCO)c2C(=O)c2cccc(NCCCNCCO)c21	x	42	2	94*	-21	34*	-32
COc1cc(Cl)cc(/C=N\NC(=O)c2ccc3c(c2)OCO3)c1O	x	6	x	99*	-79	23*	4
CNc1c(NS(=O)(=O)c2cc(Cl)ccc2OC)c(=O)oc2ccccc12	1	2	-4	1	x	x	x
Cc1ccc(S(=O)(=O)Cc2ccc(C(=O)O)o2)cc1	2	-24	-14	35*	64*	22*	6
